# Cav32 inh: inhibitors of human Cav3.2 T-type calcium channel; O95180; Cav3.2-expressing cells, Fluo-4 calcium fluorescence FDSS; stronger effect = lower value; B-score at 10 µM; 100,000 tested, 4% active;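 active = single-dose well whose peak fluorescence ratio is a statistical outlier from its plate by either plate-standardised score or position-corrected B-score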
# PostGolgi yeast: growth inhibition of a yeast mutant, post-Golgi transport screen | post-Golgi transport phenotypic cell assay | inhibition, % at 10 µM | 98,000 tested, 0.9% active | AID 739;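 also: yeast cells grown in 1536-well plates; yeast grown about 18 h at 30C before absorbance read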
# PostGolgi ctrl: growth of the yeast control strain, post-Golgi counter-screen; efflux-deficient yeast background strain, growth absorbance A615, 16 h; inhibition, % at 10 µM; 98,000 tested, 5% active; AID 738
# tolC growth inh: growth inhibitors of E. coli BW25113 tolC mutant; OD615; growth inhibition, % at 10 µM (by protocol); 65,000 tested, 2.2% active; AID 573;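 active = growth inhibition at or above a cutoff equal to the mean over every tested compound plus 3 SD, cut at about 60% in these data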;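 also: growth measured after 20 h incubation at 37 °C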
#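 Assay system: tolC-deleted E. coli BW25113. Medium: kanamycin-containing LB broth (50 µg/mL). Dosing: 10 µM final, single dose. Timing: bacterial growth with compound for 20 h at 37 °C. Detection: A615 absorbance measurement. Read-out basis: growth inhibition in percent.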
# E coli WT exp: E. coli BW25113 growth inhibition, expanded screen | AID 710 | OD600 absorbance | 98,000 tested, 0.15% active | growth inhibition, % at 100 µM;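 active = growth inhibition above about 50% at one test dose, limit read from the data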;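 also: growth measured after 20 h incubation at 37 °C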
# Hits are given with their value; n = inactive; x = no result given. A selection: hits, their analogues and other compounds. The true share with any hit is near 8.4%. Rule as the data show it, unless noted: active = inhibition above about 30%; inactive = the rest.
SMILES,Cav32 inh,PostGolgi yeast,PostGolgi ctrl,tolC growth inh,E coli WT exp
O=C(NCc1ccco1)C(c1ccccc1)N(C(=O)Cc1cccs1)c1ccccc1 (stereo not drawn),n,x,x,x,x
CCOc1nc(-c2ccncc2)nc2ccccc12,n,n,35,n,n
CCc1c(C(=O)Nc2cc(C)cc(C)c2)[nH]c(C)c1C(C)=O,n,n,n,x,n
NC(=O)CSc1oc(-c2ccc(F)cc2)nc1S(=O)(=O)c1ccccc1,n,n,n,n,n
CC1(C)C=Cc2cc(-c3coc4cc(O)cc(O)c4c3=O)cc(O)c2O1,n,x,x,x,x
COc1ccc(N(CC(=O)NC2CCCC2)C(=O)Cn2nnc(-c3ccc(C)cc3)n2)cc1,-6.7,n,n,x,n
O=S(=O)(c1ccccc1)c1nc(-c2ccco2)oc1N1CCCCCC1,n,n,42,82,n
COC(=O)c1ccc2c(c1)S(=O)(=O)NC(=NCc1ccco1)S2,n,n,n,n,n
O=C(NCCc1c[nH]c2ccc(Cl)cc12)c1cccnc1,n,n,n,x,n
O=C(OCn1ncc(Cl)c(Cl)c1=O)c1ccc(F)cc1,n,33,n,x,n
O=C(COc1cccc2ccccc12)N1CCN(c2ccccc2)CC1,x,n,n,66,n
CCNc1nc(N)nc(Oc2ccc(OCCOc3ccc(Cl)cc3Cl)nn2)n1,n,n,n,n,n
Cc1cc(C)c2nc(N3CCCC(C(=O)N4CCN(c5ncccn5)CC4)C3)sc2c1 (stereo not drawn),n,n,67,x,n
COc1ccc(NC(=O)C2CCCN(S(=O)(=O)c3ccc(C)cc3)C2)cc1OC (stereo not drawn),n,x,x,n,x
CCOc1ccc(NC(=O)Nc2cccs2)cc1,n,n,n,x,n
COc1ccc(-c2csc(NCc3ccco3)n2)cc1C,n,n,n,65,n
CCOC(=O)C1CCCN(CC(=O)Nc2c(C(=O)OC)[nH]c3ccc(Br)cc23)C1 (stereo not drawn),-4.3,n,56,n,n
Cc1ccc(-c2cc(-c3ccccc3C)[nH]n2)c(O)c1,n,x,x,x,x
CC1=Nc2ncnn2C(c2ccccc2)/C1=N\O (stereo not drawn),n,n,n,n,n
COc1ccnc(N2CCN(c3ccccc3)CC2)c1C#N,n,n,n,x,n
CC1(C)CC2CC(C)(CN2C(=O)COc2cccc3ccccc23)C1 (stereo not drawn),n,n,46,x,n
Cn1nnnc1Sc1nc(-c2cccnc2)nc2ccccc12,x,x,x,n,x
CC(C)N(C(=O)CSc1nn2c(=O)c(C(C)(C)C)nnc2s1)c1ccccc1,-10,n,n,n,n
Cc1cc(C)n(C(=O)c2ccc(S(=O)(=O)N3CCOCC3)cc2)n1,n,n,n,x,n
O=S(=O)(Nc1nc2ccccc2s1)c1ccc(Br)s1,n,n,33,76,n
SMILES,Cav32 inh,PostGolgi yeast,PostGolgi ctrl,tolC growth inh,E coli WT exp
Cc1noc(C)c1COc1ccc(C(=O)OCC(=O)NC23CC4CC(CC(C4)C2)C3)cc1,n,n,36.7,x,n
O=C(NC1CCCCC1)C(c1ccccc1)N(Cc1ccc2c(c1)OCO2)C(=O)c1cnsn1 (stereo not drawn),-7.5,x,x,x,x
CC[C@H]1CC2CN3CCc4c([nH]c5c([C@H]6C[C@H]7[C@H](CC)CN(C)[C@@H](Cc8c6[nH]c6ccccc86)[C@H]7C(=O)OC)c(OC)ccc45)C(C(=O)OC)(C2)C13,-3.8,x,x,x,x
CNC(=O)c1sc(SC)cc1-c1ccc(Cl)cc1,n,n,n,x,n
CCOC(=O)C1=C(N)OC2=C(C(=O)CCC2)C1c1ccc(C)s1 (stereo not drawn),n,n,n,n,n
COc1ccccc1-c1nc(C#N)c(NCc2ccc(F)cc2)o1,n,n,41,n,n
CSc1cc(-c2ccccc2)n(Cc2ccc(Cl)cc2Cl)c(=O)c1C#N,n,n,n,x,n
c1ccc2c(c1)c1ccccc1n1c(-c3ccc4c(c3)OCO4)nnc21,n,n,43,x,n
CCN1C(=O)N[C@@H](c2ccco2)C(C(C)=O)=C1C,n,x,x,x,x
COc1ccc(CCSc2nnc(C3CCCCC3)n2N)cc1,n,n,n,x,n
O=C1CSC(=S)N1c1cccnc1,n,n,n,n,n
CC1CCCN(C(=S)NCCc2ccccc2)C1 (stereo not drawn),n,n,32,x,n
CCC1CCCCN1C1Sc2ccc(C(=O)OC)cc2NC1=O (stereo not drawn),n,n,40,n,n
CC1CN(c2nc(-c3ccccc3)nc3ccccc23)CC(C)O1 (stereo not drawn),n,n,41,n,n
COc1ccc2c(C)nc(Nc3nc(C)c(C)c(=O)[nH]3)nc2c1,n,n,66,x,n
N#Cc1nc(Cc2ccccc2)oc1NCc1ccccc1,-5.4,x,x,x,x
O=C(CC1(O)C(=O)N(Cc2ccccc2Cl)c2ccccc21)c1ccco1 (stereo not drawn),n,n,34,n,n
O=C1N=C(N2CCOCC2)S/C1=C1\C(=O)N(Cc2ccccc2)c2ccccc21,n,x,x,n,x
CCCCN(CCCC)CP(=O)(c1ccccc1)c1ccccc1,-5.8,n,n,x,n
O=C1CC(N2CCN(c3ccc(Cl)c(Cl)c3)CC2)C(=O)N1 (stereo not drawn),n,52,n,n,n
O=C(Nc1ccccc1)C12CC3CC(C1)CC(n1cnc([N+](=O)[O-])n1)(C3)C2,n,n,n,x,n
CCOc1ccc2c(c1)c(C(C)=O)c(C)n2-c1ccccc1,n,n,41,x,n
c1ccc(Nc2ccc3c4c(cccc24)CC3)cc1,n,x,x,x,x
Cc1ccc(NC(=S)NCCC(c2ccccc2)c2ccccc2)c(C)c1,n,n,n,x,n
CC(C)NC(=O)Cn1nnc(-c2ccc(Cl)cc2)n1,x,n,n,n,n
SMILES,Cav32 inh,PostGolgi yeast,PostGolgi ctrl,tolC growth inh,E coli WT exp
CN1CCN(C(=O)C2=C[C@H](C(C)(C)C)C[C@H](OCCCCO)O2)CC1,n,x,x,x,x
CCC(=O)N(CCC(c1ccco1)c1ccccc1OC)Cc1cccs1 (stereo not drawn),-5.8,n,n,x,n
NS(=O)(=O)c1ccc(CCNc2ncnc3c2c(-c2ccccc2)cn3-c2ccc(F)cc2)cc1,n,n,61,x,n
COc1ccc(CNC(=O)C(C#N)c2nc3ccccc3nc2N2CCCC2)cc1 (stereo not drawn),-7.3,n,n,n,n
CCOC(=O)C(/C=N/c1cc(C)nn1-c1ccccc1)=C(\C)O,n,n,n,x,n
Cc1ccc(S(=O)(=O)CCSc2nc(C)cc(C(F)(F)F)c2C#N)cc1,n,x,x,x,x
COc1ccc(S(=O)(=O)Cc2ccc(C(=O)NCCCN(C)c3ccccc3)o2)cc1,n,n,n,n,n
Cc1ccc(-n2c(CNc3ccc(F)cc3)nnc2SCC(=O)NCc2ccco2)cc1,-5.2,n,n,n,n
CC(C)C(=O)c1c(C(C)C)nn2ccccc12,n,x,x,x,x
O=C(Nc1ccccc1)N1CCN(Cc2ccc3c(c2)OCO3)CC1,-5.5,n,n,n,n
Fc1ccc(CSc2nnc(Cc3sc(-c4ccccc4)nc3-c3ccccc3)o2)cc1,n,n,n,x,n
Clc1ccc(-n2c(SCc3nc4ccccc4[nH]3)nnc2-c2ccncc2)cc1,n,n,n,x,n
